Assays:
[1] = test system: S.aureus infected skin wound; assay: In vivo anti-infection study, S.aureus infected full-thickness wound model; parameters: species or system rat; settings: SD rats, early stages, n = 5
Procedure, shortened: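 Rats bearing S. aureus-infected skin wounds were given PBS (control) or test compound. Wound beds were inspected visually for yellow pus in the early stages. Infection was confirmed by agar plate counts of tissue exudate from wound sites on day 3. Wound healing and wound size were followed over time. Mean ± SD, n = 5.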

S. aureus biofilm = assay: Activity against mature S. aureus biofilm; type: cell-based, Staphylococcus aureus; settings: treatment for 8 h

How did the “pyogenic infection (yellow pus) on the infected wound bed” value [1] turn out when N3-Arg-Trp-Arg-Trp-Arg-Trp-NH2 [AMP] was run?
Its value is “not observed”.

And the “minimum eradication biofilm concentration” value (S. aureus biofilm)?
Its value is 1,280 μmol L^−1.
